Measurements published in ChEMBL document CHEMBL2202981, “Synthesis and cytotoxicity evaluation of highly functionalized pyranochromenes and pyranopyrans” (Bioorg Med Chem Lett, 2012).

What was measured:
Type in all cases: functional, cell-based
MCF7 = test: Cytotoxicity against human MCF7 cells by MTT assay
In short: (§1)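 MTT assay on four human tumour lines: A549 (alveolar adenocarcinoma epithelial), HeLa (cervical cancer), MDA-MB-231 and MCF7 (breast adenocarcinoma). Dose-response curves were plotted from absorbance data, and IC50 was calculated from them. Each value is the average of two independent experiments.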

A549 = test: Cytotoxicity against human A549 cells by MTT assay
HeLa = test: Cytotoxicity against human HeLa cells by MTT assay; in short: as §1
MDA-MB-231 = test: Cytotoxicity against human MDA-MB-231 cells by MTT assay; in short: as §1
[1] = Homo sapiens, MCF7, read-out: IC50
[2] = Homo sapiens, HeLa, read-out: IC50
[3] = Homo sapiens, MDA-MB-231, read-out: IC50
[4] = Homo sapiens, A549, read-out: IC50

Compound: CCOC(=O)C1C(c2ccc(F)cc2)c2c(c3ccccc3oc2=O)OC1(O)C(F)(F)F (racemic)
- IC50 (MCF7; [1]): 7.67 µM
- IC50 (A549; a549): Not Active
- IC50 (HeLa; [2]): 11 µM
- IC50 (MDA-MB-231; [3]): 11.3 µM

Compound: CCOC(=O)C1C(c2ccc(C#N)cc2)c2c(c3ccccc3oc2=O)OC1(O)C(F)(F)F (racemic)
- IC50 (MCF7; mcf7): Not Active
- IC50 (A549; a549): Not Active
- IC50 (HeLa; hela): Not Active
- IC50 (MDA-MB-231; mda-mb-231): Not Active

Compound: CCOC(=O)C1C(c2ccc(OC)cc2)c2c(c3ccccc3oc2=O)OC1(O)C(F)(F)F (racemic)
- IC50 (MCF7; [1]): 71.7 µM
- IC50 (A549; [4]): 82.4 µM
- IC50 (HeLa; [2]): 11.2 µM
- IC50 (MDA-MB-231; [3]): 2.2 µM

Compound: CCOC(=O)C1C(c2ccc(O)cc2)c2c(c3ccccc3oc2=O)OC1(O)C(F)(F)F (racemic)
- IC50 (MCF7; mcf7): Not Active
- IC50 (A549; a549): Not Active
- IC50 (HeLa; hela): Not Active
- IC50 (MDA-MB-231; mda-mb-231): Not Active

Compound: CCOC(=O)C1C(c2ccc(O)c(OC)c2)c2c(c3ccccc3oc2=O)OC1(O)C(F)(F)F (racemic)
- IC50 (MCF7; mcf7): Not Active
- IC50 (A549; a549): Not Active
- IC50 (HeLa; hela): Not Active
- IC50 (MDA-MB-231; mda-mb-231): Not Active

Compound: CCOC(=O)C1C(c2ccc(C(C)C)cc2)c2c(c3ccccc3oc2=O)OC1(O)C(F)(F)F (racemic)
- IC50 (MCF7; mcf7): Not Active
- IC50 (A549; a549): Not Active
- IC50 (HeLa; hela): Not Active
- IC50 (MDA-MB-231; mda-mb-231): Not Active

Compound: CCOC(=O)C1C(c2ccc(OC)c(OC)c2)c2c(c3ccccc3oc2=O)OC1(O)C(F)(F)F (racemic)
- IC50 (MCF7; [1]): 53.9 µM
- IC50 (A549; [4]): 34.3 µM
- IC50 (HeLa; [2]): 87 µM
- IC50 (MDA-MB-231; [3]): 7.71 µM

Compound: CCOC(=O)C1C(c2ccc([N+](=O)[O-])cc2)c2c(c3cc(F)ccc3oc2=O)OC1(O)C(F)(F)F (racemic)
- IC50 (MCF7; mcf7): Not Active
- IC50 (A549; a549): Not Active
- IC50 (HeLa; hela): Not Active
- IC50 (MDA-MB-231; mda-mb-231): Not Active

Compound: CCOC(=O)C1C(c2ccc(F)cc2)c2c(c3cc(F)ccc3oc2=O)OC1(O)C(F)(F)F (racemic)
- IC50 (MCF7; mcf7): Not Active
- IC50 (A549; a549): Not Active
- IC50 (HeLa; hela): Not Active
- IC50 (MDA-MB-231; mda-mb-231): Not Active

Compound: CCOC(=O)C1C(c2ccc(C#N)cc2)c2c(c3cc(F)ccc3oc2=O)OC1(O)C(F)(F)F (racemic)
- IC50 (MCF7; mcf7): Not Active
- IC50 (A549; a549): Not Active
- IC50 (HeLa; hela): Not Active
- IC50 (MDA-MB-231; mda-mb-231): Not Active

Compound: CCOC(=O)C1C(c2ccc(O)cc2)c2c(c3cc(F)ccc3oc2=O)OC1(O)C(F)(F)F (racemic)
- IC50 (MCF7; [1]): 6.54 µM
- IC50 (A549; [4]): 33.9 µM
- IC50 (HeLa; [2]): 11.5 µM
- IC50 (MDA-MB-231; [3]): 6.61 µM

Compound: CCOC(=O)C1C(c2cccnc2)c2c(c3ccccc3oc2=O)OC1(O)C(F)(F)F (racemic)
- IC50 (MCF7; mcf7): Not Active
- IC50 (A549; a549): Not Active
- IC50 (HeLa; hela): Not Active
- IC50 (MDA-MB-231; mda-mb-231): Not Active

Compound: CCOC(=O)C1C(c2ccc(C)cc2)c2oc(CO)cc(=O)c2OC1(O)C(F)(F)F (racemic)
- IC50 (MCF7; mcf7): Not Active
- IC50 (A549; a549): Not Active
- IC50 (HeLa; hela): Not Active
- IC50 (MDA-MB-231; mda-mb-231): Not Active

Compound: CCOC(=O)C1C(c2ccc(OC)cc2)c2oc(CO)cc(=O)c2OC1(O)C(F)(F)F (racemic)
- IC50 (MCF7; mcf7): Not Active
- IC50 (A549; a549): Not Active
- IC50 (HeLa; hela): Not Active
- IC50 (MDA-MB-231; mda-mb-231): Not Active

Compound: CCOC(=O)C1C(c2ccc(O)cc2)c2oc(CO)cc(=O)c2OC1(O)C(F)(F)F (racemic)
- IC50 (MCF7; mcf7): Not Active
- IC50 (A549; a549): Not Active
- IC50 (HeLa; hela): Not Active
- IC50 (MDA-MB-231; mda-mb-231): Not Active

Compound: COc1cccc2c1C(=O)c1c(O)c3c(c(O)c1C2=O)C[C@@](O)(C(=O)CO)C[C@@H]3O[C@H]1C[C@H](N)[C@H](O)[C@H](C)O1 [DOXORUBICIN]
- IC50 (HeLa; [2]): < 1 µM
- IC50 (MDA-MB-231; [3]): < 1 µM
